Experimental data: ChEMBL document CHEMBL1128508, “Synthesis and biological evaluation of radioiodinated phospholipid ether stereoisomers” (J Med Chem, 1995)

What was measured:
Rattus norvegicus [1] = assay: Biodistribution in lung 48 hours after iv injection in walker tumor bearing rat; type: ADME, organism-based; conditions: in vivo
Outline: (§1)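 Female Sprague–Dawley rats (200–250 g) were inoculated in the right hind limb with 5.0 × 10⁶ Walker 256 cells in saline and used 6–10 days later, when tumors averaged 10 g. The radioiodinated agent, in 2–3% Tween-20/saline after ethanol removal, was given as 5–10 μCi in 0.5 mL by tail vein to anesthetized rats. Tissues were dissected, weighed and counted with decay correction. Values are % ID/g, mean ± SEM, n = 3.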

Rattus norvegicus [2] = assay: Biodistribution in muscle 48 hours after iv injection in walker tumor bearing rat; type: ADME, organism-based, Muscle tissue; conditions: in vivo; outline: as §1
Rattus norvegicus [3] = assay: Ratio of the biodistribution in tumor to liver 48 hours after iv injection in walker tumor bearing rat; type: ADME, organism-based; conditions: in vivo
Outline: (§2)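 Walker 256 tumor-bearing female Sprague–Dawley rats were given 5–10 μCi of radioiodinated agent in Tween-20/saline iv by tail vein (n = 3 per time point). After dissection and decay-corrected counting, tumor % ID/g was divided by blood or liver % ID/g.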

Rattus norvegicus [4] = assay: Ratio of the biodistribution in tumor to blood 24 hours after iv injection in walker tumor bearing rat; type: ADME, organism-based; conditions: tumour; outline: as §2
Rattus norvegicus [5] = assay: Biodistribution in lung 24 hours after iv injection in walker tumor bearing rat; type: ADME, organism-based; conditions: in vivo; outline: as §1
Rattus norvegicus [6] = assay: Biodistribution in plasma 24 hours after iv injection in walker tumor bearing rat; type: ADME, organism-based; conditions: in vivo; outline: as §1
Rattus norvegicus [7] = assay: Biodistribution in injected site 48 hours after iv injection in walker tumor bearing rat; type: ADME, organism-based; conditions: in vivo; outline: as §1
Rattus norvegicus [8] = assay: Ratio of the biodistribution in tumor to blood 48 hours after iv injection in walker tumor bearing rat; type: ADME, organism-based; conditions: in vivo; outline: as §2
Rattus norvegicus [9] = assay: Biodistribution in ovary 48 hours after iv injection in walker tumor bearing rat; type: ADME, organism-based, Female gonad; conditions: in vivo; outline: as §1
Rattus norvegicus [10] = assay: Biodistribution in muscle 24 hours after iv injection in walker tumor bearing rat; type: ADME, organism-based, Muscle tissue; conditions: in vivo; outline: as §1
Rattus norvegicus [11] = assay: Biodistribution in blood 24 hours after iv injection in walker tumor bearing rat; type: ADME, organism-based; conditions: in vivo; outline: as §1
Rattus norvegicus [12] = assay: Biodistribution in liver 24 hours after iv injection in walker tumor bearing rat; type: ADME, organism-based; conditions: in vivo; outline: as §1
Rattus norvegicus [13] = assay: Biodistribution in tumor 48 hours after iv injection in walker tumor bearing rat; type: ADME, organism-based; conditions: in vivo; outline: as §1
Rattus norvegicus [14] = assay: Biodistribution in duodenum 48 hours after iv injection in walker tumor bearing rat; type: ADME, organism-based; conditions: in vivo; outline: as §1
Rattus norvegicus [15] = assay: Biodistribution in spleen 48 hours after iv injection in walker tumor bearing rat; type: ADME, organism-based; conditions: in vivo; outline: as §1
Rattus norvegicus [16] = assay: Biodistribution in injected site 24 hours after iv injection in walker tumor bearing rat; type: ADME, organism-based; conditions: in vivo; outline: as §1
Rattus norvegicus [17] = assay: Biodistribution in ovary 24 hours after iv injection in walker tumor bearing rat; type: ADME, organism-based, Female gonad; conditions: in vivo; outline: as §1
Rattus norvegicus [18] = assay: Biodistribution in thyroid 48 hours after iv injection in walker tumor bearing rat; type: ADME, organism-based, Thyroid gland; conditions: in vivo; outline: as §1
Rattus norvegicus [19] = assay: Biodistribution in plasma 48 hours after iv injection in walker tumor bearing rat; type: ADME, organism-based; conditions: in vivo; outline: as §1
Rattus norvegicus [20] = assay: Ratio of the biodistribution in tumor to liver 24 hours after iv injection in walker tumor bearing rat; type: ADME, organism-based; conditions: in vivo; outline: as §2
Rattus norvegicus [21] = assay: Biodistribution in duodenum 24 hours after iv injection in walker tumor bearing rat; type: ADME, organism-based; conditions: in vivo; outline: as §1
Rattus norvegicus [22] = assay: Biodistribution in liver 48 hours after iv injection in walker tumor bearing rat; type: ADME, organism-based; conditions: in vivo; outline: as §1
Rattus norvegicus [23] = assay: Biodistribution in blood 48 hours after iv injection in walker tumor bearing rat; type: ADME, organism-based; conditions: in vivo; outline: as §1
Rattus norvegicus [24] = assay: Biodistribution in tumor 24 hours after iv injection in walker tumor bearing rat; type: ADME, organism-based; conditions: in vivo; outline: as §1
Rattus norvegicus [25] = assay: Biodistribution in thyroid 24 hours after iv injection in walker tumor bearing rat; type: ADME, organism-based, Thyroid gland; conditions: in vivo; outline: as §1
Rattus norvegicus [26] = assay: Biodistribution in spleen 24 hours after iv injection in walker tumor bearing rat; type: ADME, organism-based; conditions: in vivo; outline: as §1
Rattus norvegicus [27] = assay: Biodistribution in kidney 24 hours after iv injection in walker tumor bearing rat; type: ADME, organism-based; conditions: in vivo; outline: as §1
Rattus norvegicus [28] = assay: Biodistribution in kidney 48 hours after iv injection in walker tumor bearing rat; type: ADME, organism-based; conditions: in vivo; outline: as §1

Row | SMILES | ID/g (Rattus norvegicus [1]) | ID/g (Rattus norvegicus [2]) | ID/g (Rattus norvegicus [3]) | ID/g (Rattus norvegicus [4]) | ID/g (Rattus norvegicus [5]) | ID/g (Rattus norvegicus [6]) | ID/g (Rattus norvegicus [7]) | ID/g (Rattus norvegicus [8]) | ID/g (Rattus norvegicus [9]) | ID/g (Rattus norvegicus [10]) | ID/g (Rattus norvegicus [11]) | ID/g (Rattus norvegicus [12]) | ID/g (Rattus norvegicus [13]) | ID/g (Rattus norvegicus [14]) | ID/g (Rattus norvegicus [15]) | ID/g (Rattus norvegicus [16]) | ID/g (Rattus norvegicus [17]) | ID/g (Rattus norvegicus [18]) | ID/g (Rattus norvegicus [19]) | ID/g (Rattus norvegicus [20]) | other results
1 | CO[C@H](COCCCCCCCCCCCCc1cccc(I)c1)COP(=O)([O-])OCC[N+](C)(C)C | 0.14% | 0.02% | 1.7 | 11 | 0.29% | 0.06% | 0.25% | 14.3 | 0.14% | 0.04% | 0.05% | 0.52% | 0.43% | 0.34% | 0.1% | 0.23% | 0.28% | 24.11% | 0.03% | 1.1 | ID/g (Rattus norvegicus [21]): 0.73%; ID/g (Rattus norvegicus [22]): 0.25%; ID/g (Rattus norvegicus [23]): 0.03%; ID/g (Rattus norvegicus [24]): 0.55%; ID/g (Rattus norvegicus [25]): 23.81%; ID/g (Rattus norvegicus [26]): 0.37%; ID/g (Rattus norvegicus [27]): 0.33%; ID/g (Rattus norvegicus [28]): 0.2%
2 | CO[C@@H](COCCCCCCCCCCCCc1cccc(I)c1)COP(=O)([O-])OCC[N+](C)(C)C | 0.14% | 0.02% | 2 | 11.1 | 0.35% | 0.06% | 0.24% | 15 | 0.14% | 0.05% | 0.07% | 0.53% | 0.45% | 0.23% | 0.1% | 0.26% | 0.31% | 13.69% | 0.03% | 1.5 | ID/g (Rattus norvegicus [21]): 1.04%; ID/g (Rattus norvegicus [22]): 0.23%; ID/g (Rattus norvegicus [23]): 0.03%; ID/g (Rattus norvegicus [24]): 0.78%; ID/g (Rattus norvegicus [25]): 10.33%; ID/g (Rattus norvegicus [26]): 0.43%; ID/g (Rattus norvegicus [27]): 0.37%; ID/g (Rattus norvegicus [28]): 0.16%
3 | COC(COCCCCCCCCCCCCc1cccc(I)c1)COP(=O)([O-])OCC[N+](C)(C)C (racemic) | 0.2% | 0.03% | 1.6 | 12.1 | 0.34% | 0.1% | 0.17% | 11.2 | 0.27% | 0.04% | 0.07% | 0.81% | 0.56% | 0.44% | 0.17% | 0.24% | 0.37% | 24.44% | 0.05% | 1.1 | ID/g (Rattus norvegicus [21]): 1.12%; ID/g (Rattus norvegicus [22]): 0.35%; ID/g (Rattus norvegicus [23]): 0.05%; ID/g (Rattus norvegicus [24]): 0.85%; ID/g (Rattus norvegicus [25]): 47.22%; ID/g (Rattus norvegicus [26]): 0.42%; ID/g (Rattus norvegicus [27]): 0.46%; ID/g (Rattus norvegicus [28]): 0.24%
